In ChEMBL document CHEMBL1144664, “Design, synthesis, and SAR of new pyrrole-oxindole progesterone receptor modulators leading to 5-(7-fluoro-3,3-dimethyl-2-oxo-2,3-dihydro-1H-indol-5-yl)-1-methyl-1H-pyrrole-2-carbonitrile (WAY-255348)” (J Med Chem, 2008):
The source made the active and inactive calls. The rule behind the calls is not given here.

Columns and labels:
[1] = biological target: T1, Mineralocorticoid receptor (Homo sapiens) (UniProt P08235); test: Agonist activity at human MR ligand binding domain receptor expressed in african green monkey COS7 cells by Gal4 hybrid assay; format: cell-based; conditions: COS-7
T1 sequence (whole entry): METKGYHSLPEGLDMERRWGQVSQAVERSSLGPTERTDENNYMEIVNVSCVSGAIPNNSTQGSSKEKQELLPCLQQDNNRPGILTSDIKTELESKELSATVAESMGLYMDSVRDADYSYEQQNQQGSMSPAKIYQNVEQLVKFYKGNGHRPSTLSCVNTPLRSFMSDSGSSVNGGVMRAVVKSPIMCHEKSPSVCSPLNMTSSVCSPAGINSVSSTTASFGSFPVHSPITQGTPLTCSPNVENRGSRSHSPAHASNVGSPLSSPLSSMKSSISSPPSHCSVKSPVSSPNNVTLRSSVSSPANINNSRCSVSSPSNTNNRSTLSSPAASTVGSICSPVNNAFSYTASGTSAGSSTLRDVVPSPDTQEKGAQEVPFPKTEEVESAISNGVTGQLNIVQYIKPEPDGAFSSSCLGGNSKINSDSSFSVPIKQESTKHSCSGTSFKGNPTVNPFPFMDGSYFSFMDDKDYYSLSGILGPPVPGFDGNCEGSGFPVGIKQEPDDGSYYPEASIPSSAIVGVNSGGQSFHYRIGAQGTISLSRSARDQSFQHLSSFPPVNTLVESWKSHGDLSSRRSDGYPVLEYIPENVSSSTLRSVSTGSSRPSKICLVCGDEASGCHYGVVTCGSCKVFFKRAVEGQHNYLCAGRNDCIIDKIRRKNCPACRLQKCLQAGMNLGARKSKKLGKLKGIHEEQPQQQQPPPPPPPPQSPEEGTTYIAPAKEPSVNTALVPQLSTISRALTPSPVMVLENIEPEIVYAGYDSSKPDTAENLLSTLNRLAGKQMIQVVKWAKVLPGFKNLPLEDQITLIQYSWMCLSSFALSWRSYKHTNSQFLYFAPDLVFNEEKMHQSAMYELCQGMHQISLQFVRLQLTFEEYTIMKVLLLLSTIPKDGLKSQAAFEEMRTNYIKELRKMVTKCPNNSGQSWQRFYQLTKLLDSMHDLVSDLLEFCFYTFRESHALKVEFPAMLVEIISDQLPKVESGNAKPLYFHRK
How it was run: (§1)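 Gal4-steroid receptor LBD fusion plasmid plus GAL4_UAS (5 copies, E1b TATA)-luciferase reporter, 50 ng/well each, transfected 16 h into COS-7 cells grown in phenol red-free DMEM with 10% charcoal/dextran-treated FBS. Compound treatment 20 h, then luciferase read-out. Antagonist mode uses 3 nM aldosterone (hMR) or 5 nM 17β-estradiol (hER). Values are the average of at least duplicate determinations.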

[2] = biological target: T2, Mineralocorticoid receptor (Homo sapiens, UniProt P08235); test: Antagonist activity at human MR ligand binding domain expressed in african green monkey COS7 cells in presence of aldosterone by Gal4 hybrid assay; format: cell-based, COS-7; how it was run: as §1
T2 sequence (P08235 whole entry): T1 sequence (whole entry)

[3] = biological target: T3, Androgen receptor (Homo sapiens, UniProt P10275)
T3 sequence (P10275 whole entry): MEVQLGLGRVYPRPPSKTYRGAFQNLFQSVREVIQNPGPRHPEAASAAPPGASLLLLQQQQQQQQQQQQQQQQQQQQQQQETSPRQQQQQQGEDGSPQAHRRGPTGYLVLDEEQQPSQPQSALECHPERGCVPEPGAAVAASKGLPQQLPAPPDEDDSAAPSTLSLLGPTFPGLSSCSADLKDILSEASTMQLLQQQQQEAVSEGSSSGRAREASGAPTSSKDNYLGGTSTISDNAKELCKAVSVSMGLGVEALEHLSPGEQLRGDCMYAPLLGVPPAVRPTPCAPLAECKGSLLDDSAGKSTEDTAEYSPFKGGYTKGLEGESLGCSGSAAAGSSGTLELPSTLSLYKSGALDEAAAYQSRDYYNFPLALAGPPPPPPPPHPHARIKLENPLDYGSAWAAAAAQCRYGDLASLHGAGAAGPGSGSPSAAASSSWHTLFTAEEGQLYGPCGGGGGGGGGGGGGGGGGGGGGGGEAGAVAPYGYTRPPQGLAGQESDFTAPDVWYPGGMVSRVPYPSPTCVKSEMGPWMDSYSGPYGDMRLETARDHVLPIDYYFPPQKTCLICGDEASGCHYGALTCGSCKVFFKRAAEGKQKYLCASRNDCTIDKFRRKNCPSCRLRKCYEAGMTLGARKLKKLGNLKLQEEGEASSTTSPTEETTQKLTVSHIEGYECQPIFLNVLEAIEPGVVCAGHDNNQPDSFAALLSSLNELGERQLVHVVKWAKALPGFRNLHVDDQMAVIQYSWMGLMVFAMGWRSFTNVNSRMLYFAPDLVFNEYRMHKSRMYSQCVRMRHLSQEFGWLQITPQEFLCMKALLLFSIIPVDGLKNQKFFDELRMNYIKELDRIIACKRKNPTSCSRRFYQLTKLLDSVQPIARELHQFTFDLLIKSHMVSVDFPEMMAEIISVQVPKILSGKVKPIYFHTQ

[4] = biological target: T4, Estrogen receptor (Homo sapiens) (UniProt P03372); test: Agonist activity at human ER ligand binding domain expressed in african green monkey COS7 cells by Gal4 hybrid assay; format: cell-based; conditions: COS-7; how it was run: as §1
T4 sequence (whole entry): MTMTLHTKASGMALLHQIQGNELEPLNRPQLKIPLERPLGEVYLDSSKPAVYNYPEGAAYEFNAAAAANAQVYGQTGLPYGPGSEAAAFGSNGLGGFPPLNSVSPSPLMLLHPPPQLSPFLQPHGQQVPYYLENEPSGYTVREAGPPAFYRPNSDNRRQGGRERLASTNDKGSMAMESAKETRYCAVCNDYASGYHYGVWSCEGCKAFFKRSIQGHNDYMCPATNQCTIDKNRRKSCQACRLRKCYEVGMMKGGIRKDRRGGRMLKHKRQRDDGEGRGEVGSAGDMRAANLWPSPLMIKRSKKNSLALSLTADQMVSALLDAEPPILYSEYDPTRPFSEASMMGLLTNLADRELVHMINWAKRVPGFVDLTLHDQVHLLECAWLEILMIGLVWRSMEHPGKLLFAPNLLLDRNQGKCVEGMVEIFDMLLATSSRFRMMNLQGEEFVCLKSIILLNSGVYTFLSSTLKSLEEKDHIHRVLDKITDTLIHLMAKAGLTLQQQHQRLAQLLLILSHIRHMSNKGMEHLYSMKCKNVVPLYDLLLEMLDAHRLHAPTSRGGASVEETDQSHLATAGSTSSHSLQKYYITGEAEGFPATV

[5] = biological target: T5, Glucocorticoid receptor (Homo sapiens, UniProt P04150); test: Antagonist activity at human GR ligand binding domain expressed in african green monkey COS7 cells in presence of Dexamethasone by Gal4 hybrid assay; format: cell-based, COS-7
T5 sequence (P04150 whole entry): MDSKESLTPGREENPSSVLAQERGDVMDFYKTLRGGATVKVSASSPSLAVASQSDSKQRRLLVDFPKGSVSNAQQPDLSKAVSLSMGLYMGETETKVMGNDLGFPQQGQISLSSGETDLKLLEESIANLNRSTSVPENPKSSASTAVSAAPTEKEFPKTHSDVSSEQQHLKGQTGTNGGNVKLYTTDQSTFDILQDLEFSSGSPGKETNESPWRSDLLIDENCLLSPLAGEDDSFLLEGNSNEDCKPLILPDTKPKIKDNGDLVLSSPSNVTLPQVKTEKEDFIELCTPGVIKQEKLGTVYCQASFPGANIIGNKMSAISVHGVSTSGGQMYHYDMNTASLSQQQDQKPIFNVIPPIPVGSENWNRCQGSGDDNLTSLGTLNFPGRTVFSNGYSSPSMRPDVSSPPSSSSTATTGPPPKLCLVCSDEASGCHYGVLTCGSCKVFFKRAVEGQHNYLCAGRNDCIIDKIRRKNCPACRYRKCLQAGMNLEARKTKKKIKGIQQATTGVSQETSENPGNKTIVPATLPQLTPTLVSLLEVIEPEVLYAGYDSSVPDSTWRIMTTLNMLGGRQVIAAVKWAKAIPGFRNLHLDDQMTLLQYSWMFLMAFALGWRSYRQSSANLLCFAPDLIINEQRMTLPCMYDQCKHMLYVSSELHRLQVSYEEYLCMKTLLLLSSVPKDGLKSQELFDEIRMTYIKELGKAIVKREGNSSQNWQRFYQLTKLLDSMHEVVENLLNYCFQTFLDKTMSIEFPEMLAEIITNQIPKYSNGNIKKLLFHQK

[6] = biological target: T6, Estrogen receptor (Homo sapiens, UniProt P03372); test: Antagonist activity at human ER ligand binding domain expressed in african green monkey COS7 cells in presence of 17-beta-estradiol by Gal4 hybrid assay; format: cell-based, COS-7; how it was run: as §1
T6 sequence (P03372 whole entry): T4 sequence (whole entry)

Activity [1]: inactive
IC50 [2]: 1600 nM
IC50 [3]: 6.1 nM
Activity [4]: inactive
IC50 [5]: 85 nM
IC50 [6]: 1900 nM
Compound: COC[C@]1(OC)CC[C@H]2[C@@H]3CCC4=CC(=O)CCC4=C3[C@@H](c3ccc(/C=N/O)cc3)C[C@@]21C [ASOPRISNIL]
